Assay results reported in ChEMBL document CHEMBL1687848, “In vitro effect of qnrA1, qnrB1, and qnrS1 genes on fluoroquinolone activity against isogenic Escherichia coli isolates with mutations in gyrA and parC” (2011).
≈ marks a conversion by molar mass, not a printed value.

Experiments:
Assay type in all cases: functional
Escherichia coli [1] = assay: Antibacterial activity against Escherichia coli ATCC 25922 assessed as earliest time required to resistant colonies visible one step below mutant prevention concentration
Escherichia coli [2] = assay: Ratio of mutant prevention concentration to MIC for Escherichia coli ATCC 25922 expressing qnrA gene and pBK-QnrA1
In short: (§1)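 MIC: broth microdilution per CLSI, in duplicate. The ratio is MPC over MIC. Strains are E. coli ATCC 25922 or its GyrA Ser83Leu gene-replacement mutant, with qnr genes on pBK-CMV introduced by electroporation.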

Escherichia coli [3] = assay: Antibacterial activity against Escherichia coli ATCC 25922 assessed as resistant colonies recovered one step below mutant prevention concentration
In short: (§2)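 Resistant colonies recovered from Mueller-Hinton plates one concentration step below the MPC for each fluoroquinolone were retested for MIC. Mutants taken from plated concentrations closest to the MPC had the QRDRs of gyrA and parC analysed.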

Escherichia coli [4] = assay: Antibacterial activity against Escherichia coli ATCC 25922 harboring ParC S80R mutant by broth microdilution method
Escherichia coli [5] = assay: Antibacterial activity against qnrB gene expressing Escherichia coli ATCC 25922 harboring ParC S80R mutant and pBK-QnrB1 by broth microdilution method
Escherichia coli [6] = assay: Antibacterial activity against qnrB gene expressing Escherichia coli ATCC 25922 harboring GyrA S83L mutant and pBK-QnrB1 assessed as resistant colonies recovered one step below mutant prevention concentration; in short: as §2
Escherichia coli [7] = assay: Ratio of mutant prevention concentration to MIC for qnrA gene expressing Escherichia coli ATCC 25922 harboring GyrA S83L mutant and pBK-QnrA1; in short: as §1
Escherichia coli [8] = assay: Antibacterial activity against Escherichia coli ATCC 25922 expressing qnrB gene and pBK-QnrB1 assessed as mutant prevention concentration
Escherichia coli [9] = assay: Antibacterial activity against Escherichia coli ATCC 25922 harboring GyrA S83L mutant and ParC S80R mutant by broth microdilution method
Escherichia coli [10] = assay: Antibacterial activity against qnrS gene expressing Escherichia coli ATCC 25922 harboring ParC S80R mutant, ParC S80R mutant and pBK-QnrS1 by broth microdilution method
Escherichia coli [11] = assay: Antibacterial activity against qnrS gene expressing Escherichia coli ATCC 25922 harboring GyrA S83L mutant and pBK-QnrS1 by broth microdilution method

CCn1cc(C(=O)O)c(=O)c2cc(F)c(N3CCNCC3)cc21 [NORFLOXACIN]
Time (Escherichia coli [1]): 48 h
Ratio (Escherichia coli [2]): 16
MIC (Escherichia coli [3]): 0.25 µg/mL (≈ 0.783 µM)
MBC (Escherichia coli [4]): 0.03 µg/mL (≈ 0.0939 µM)
MIC (Escherichia coli [4]): 0.03 µg/mL (≈ 0.0939 µM)
MBC (Escherichia coli [5]): 0.5 µg/mL (≈ 1.57 µM)
MIC (Escherichia coli [5]): 0.5 µg/mL (≈ 1.57 µM)
MIC (Escherichia coli [6]): 2 µg/mL (≈ 6.26 µM)
Ratio (Escherichia coli [7]): 16
Activity (Escherichia coli [8]): 8 µg/mL
MBC (Escherichia coli [9]): 2 µg/mL (≈ 6.26 µM)
MIC (Escherichia coli [9]): 2 µg/mL (≈ 6.26 µM)
MBC (Escherichia coli [10]): 16 µg/mL (≈ 50.1 µM)
MIC (Escherichia coli [10]): 8 µg/mL (≈ 25.1 µM)
MBC (Escherichia coli [11]): 4 µg/mL (≈ 12.5 µM)
MIC (Escherichia coli [11]): 2 µg/mL (≈ 6.26 µM)
